Assays:
[1] = cited from earlier work
native EML4-ALK = conditions: read-out: IC90 for inhibition of native EML4-ALK; cellular assays; cited from earlier work
[2] = cited from earlier work; remark: listed apart in the source
[3] = cited from earlier work; remark: listed apart in the source
EML4-ALK mutants = conditions: read-out: IC90 range for EML4-ALK mutants; cellular assays; cited from earlier work
[4] = cited from earlier work; remark: listed apart in the source
[5] = cited from earlier work; remark: listed apart in the source
[6] = cited from earlier work; remark: listed apart in the source
[7] = test system: patients with locally advanced or metastatic ALK-positive NSCLC; conditions: 180 mg qd with a 7-day lead-in at 90 mg qd; crizotinib-refractory patients; cited from earlier work
human plasma proteins = conditions: cited from earlier work
[8] = Population pharmacokinetic model; type: in vivo, human; conditions: for Variability in CL/F explained by albumin: albumin as covariate in the final model
In short: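 Plasma measured by two validated LC/MS methods, combined range 0.1–2500 ng/mL. Inter-individual effects multivariate normal; residual error additive, proportional or mixed. Covariates tested on CL/F and V1/F in two steps. 1000 bootstrap replicates with replacement; 1000-replicate prediction-corrected VPC.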

[9] = test system: patients with ALK + NSCLC who are ALK inhibitor naive; conditions: first interim analysis, blinded independent review committee; cited from earlier work
[10] = cited from earlier work; remark: listed apart in the source
[11] = single oral 180-mg radiolabeled dose, healthy volunteers

COc1cc(N2CCC(N3CCN(C)CC3)CC2)ccc1Nc1ncc(Cl)c(Nc2ccccc2P(C)(C)=O)n1 [brigatinib]
Increase in unbound AUC0–∞, severe renal impairment vs normal renal function [1]: approximately twofold | IC90 (native EML4-ALK): 38 nM | Solubility [2]: high | Permeability [3]: high | IC90 (EML4-ALK mutants): 22 to 762 nM | Increase in unbound brigatinib systemic exposure (AUC0–∞), severe hepatic impairment (Child–Pugh C) [4]: approximately 37% | Overall radiolabeled dose recovered as unchanged drug [5]: Approximately 50% | Administered dose recovered in feces [5, 11]: approximately 65% | Administered dose recovered in urine [5, 11]: ~25% | Unchanged brigatinib in feces [5, 11]: 41% | Unchanged brigatinib in urine [5, 11]: 86% | Enzymes metabolizing the remainder to inactive or minor metabolites [6]: primarily by cytochrome P450 (CYP) 3A and CYP2C8 | Oral bioavailability [6]: orally bioavailable | Median progression-free survival [7]: 16.7 months | Bound to human plasma proteins (human plasma proteins): approximately 90% | Variability in CL/F explained by albumin [8]: approximately 5% | Variability in CL/F explained by albumin ([8]; listed as Brigatinib): Albumin was included as a covariate on apparent clearance in the final population pharmacokinetic model, explaining approximately 5% of variability in apparent clearance. | Albumin covariate effect on CL/F, bootstrap median (2.5th to 97.5th percentile) ([8]; bootstrap of 1000 replicates): 0.656 (0.474–0.849) | CL/F, bootstrap median (2.5th to 97.5th percentile) ([8]; bootstrap of 1000 replicates): 10.6 (10.2–11.1) L/h | Mean transit time, bootstrap median (2.5th to 97.5th percentile) ([8]; bootstrap of 1000 replicates): 0.9 (0.8–1.0) h | Q1/F, bootstrap median (2.5th to 97.5th percentile) ([8]; bootstrap of 1000 replicates): 12.8 (10.5–16.2) L/h | Q2/F, bootstrap median (2.5th to 97.5th percentile) ([8]; bootstrap of 1000 replicates): 2.46 (1.09–4.76) L/h | V1/F, bootstrap median (2.5th to 97.5th percentile) ([8]; bootstrap of 1000 replicates): 208 (193–219) L | V2/F, bootstrap median (2.5th to 97.5th percentile) ([8]; bootstrap of 1000 replicates): 118 (83.6–147) L | V3/F, bootstrap median (2.5th to 97.5th percentile) ([8]; bootstrap of 1000 replicates): 82.3 (57.6–112) L | No. of transit compartments, bootstrap median ([8]; bootstrap of 1000 replicates, fixed): 2.35 (–) | Inter-individual variability of mean transit time, % (% CV) ([8]; final population PK model): 59 (7.5) % | Mean transit time, model estimate (% CV) ([8]; final population PK model): 0.9 (3.6) h | No. of transit compartments, model estimate ([8]; final population PK model, fixed at the population estimate): 2.35 | Mean transit time, model estimate (% CV) ([8]; final population PK model, listed as Brigatinib): 0.9 h | Higher CL/F at 95th percentile of albumin vs median albumin ([8]; predicted, higher than a patient with the median albumin value): ~20% | Lower CL/F at 5th percentile of albumin vs median albumin ([8]; predicted, lower than a patient with the median albumin value): approximately 22% | 12-month event-free rate [9]: 67% | Decrease in maximum plasma concentration following a high-fat meal [10]: 13% | Effect of a high-fat meal on AUC [10]: without a corresponding decrease in AUC
